Where “and” joins values, the source holds several entries; their conditions need not be identical. Identical values can stand only once.
Columns and labels:
[1] = tested on: HIV-1 with A364V mutation; assay: Phenotypic resistance of participant virus with A364V; assay type: cell-based; conditions: virus of 1 participant (200 mg) with full conversion to A364V
HIV-1 = assay: Phase IIa monotherapy study: antiviral effect; assay type: in vivo, HIV-1–positive, treatment-naive adults; conditions: for Plasma HIV-1 RNA change from baseline to nadir, mean (SD): n = 6; for Modeled plasma HIV-1 RNA maximum change (nadir), least squares mean (90% CI): mixed-effects model
In short: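 Randomized, double-blind, placebo-controlled oral monotherapy, once daily after a moderate-fat meal (≥400 calories, ≥120 from fat) taken 30 minutes before dosing. Part 1: 10 or 200 mg for 10 days. Part 2: 40–140 mg for 7 days, then combination ART from day 8. Plasma HIV-1 RNA endpoints were maximum change and change to day 11 (part 1) or day 8 (part 2). Maximum change was fitted by a mixed-effects linear model; dose–response by an Emax model pooling both parts (ED50).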

[2] = tested on: triple-mutant polymorph (R361K/V362I/L363M); conditions: cited from earlier work
[3] = 10 mg once daily, part 1 (10 days)
[4] = 40 mg once daily, part 2 (7 days)
[5] = 80 mg once daily, part 2 (7 days)
[6] = 140 mg once daily, part 2 (7 days)
[7] = 200 mg once daily, part 1 (10 days)

C=C(C)[C@@H]1CC[C@]2(NCCN3CCS(=O)(=O)CC3)CC[C@]3(C)[C@H](CC[C@@H]4[C@@]5(C)CC=C(C6=CC[C@@](CF)(C(=O)O)CC6)C(C)(C)[C@@H]5CC[C@]43C)[C@@H]12 [GSK’254]
Fold change in half maximal inhibitory concentration (phenotypic resistance) [1]: 132 fold | Maximum change in HIV-1 RNA (HIV-1; 10 mg once daily, 10 days): −0.4 log10 | Plasma HIV-1 RNA change from baseline to nadir, mean (SD) (HIV-1; [3]): −0.36 (0.25) log10 copies/mL | Modeled plasma HIV-1 RNA maximum change (nadir), least squares mean (90% CI) (HIV-1; [3]): −0.34 (−.67 to −.00) log10 copies/mL | Plasma HIV-1 RNA change from baseline to primary endpoint, mean (SD) (HIV-1; 10 mg once daily, part 1, Day 11, n = 6): −0.22 (0.31) log10 copies/mL | Maximum change in HIV-1 RNA (HIV-1; 40 mg once daily, 7 days): −1.2 log10 | Plasma HIV-1 RNA change from baseline to nadir, mean (SD) (HIV-1; [4]): −1.18 (0.44) log10 copies/mL | Modeled plasma HIV-1 RNA maximum change (nadir), least squares mean (90% CI) (HIV-1; [4]): −1.05 (−1.29 to −.82) log10 copies/mL | Plasma HIV-1 RNA change from baseline to primary endpoint, mean (SD) (HIV-1; 40 mg once daily, part 2, Day 8, n = 6): −1.18 (0.44) log10 copies/mL | Maximum change in HIV-1 RNA (HIV-1; 80 mg once daily, 7 days): −1.0 log10 | Plasma HIV-1 RNA change from baseline to nadir, mean (SD) (HIV-1; [5]): −1.02 (0.33) log10 copies/mL | Modeled plasma HIV-1 RNA maximum change (nadir), least squares mean (90% CI) (HIV-1; [5]): −0.94 (−1.16 to −.72) log10 copies/mL | Plasma HIV-1 RNA change from baseline to primary endpoint, mean (SD) (HIV-1; 80 mg once daily, part 2, Day 8, n = 6): −1.02 (0.33) log10 copies/mL | Maximum change in HIV-1 RNA (HIV-1; 140 mg once daily, 7 days): −1.5 log10 | Plasma HIV-1 RNA change from baseline to nadir, mean (SD) (HIV-1; [6]): −1.49 (0.27) log10 copies/mL | Modeled plasma HIV-1 RNA maximum change (nadir), least squares mean (90% CI) (HIV-1; [6]): −1.49 (−1.70 to − 1.28) log10 copies/mL | Plasma HIV-1 RNA change from baseline to primary endpoint, mean (SD) (HIV-1; 140 mg once daily, part 2, Day 8, n = 6): −1.45 (0.24) log10 copies/mL | Maximum change in HIV-1 RNA (HIV-1; 200 mg once daily, 10 days): −2.0 log10 | Plasma HIV-1 RNA change from baseline to nadir, mean (SD) (HIV-1; [7]): −2.01 (0.33) log10 copies/mL | Modeled plasma HIV-1 RNA maximum change (nadir), least squares mean (90% CI) (HIV-1; [7]): −1.93 (−2.24 to −1.62) log10 copies/mL | Plasma HIV-1 RNA change from baseline to primary endpoint, mean (SD) (HIV-1; 200 mg once daily, part 1, Day 11, n = 6): −1.96 (0.34) log10 copies/mL | Maximum mean decline from baseline in HIV-1 RNA (HIV-1; 10-mg dose): 0.36 log10 | Participants with >1.5-log10 decline in HIV-1 RNA from baseline at Day 8 (HIV-1; 40-mg group (n = 6)): 1 participants | Maximum mean decline in HIV-1 RNA (HIV-1; 140-mg group): 1.5 log10 | Participants with >1.5-log10 decline in HIV-1 RNA from baseline at Day 8 (HIV-1; 140-mg group (n = 6)): 3 participants | Maximum mean decline in HIV-1 RNA (HIV-1; 200-mg group): 2.0 log10 | Decline from baseline in HIV-1 RNA at day 11 in all participants (HIV-1; 200-mg group, day 11): > 1.5 log10 | Half maximal effective dose (ED50) (HIV-1; Emax nonlinear model, maximum change in HIV-1 RNA to day 8 vs dose, once daily): 42.67 mg and 42.7 mg and ~ 43 mg | Decline in HIV-1 RNA (HIV-1; doses ≥40 mg, regardless of dosing duration): ≥ 1 log10 | Potency as an antiviral (maximum change in HIV-1 RNA) (HIV-1; monotherapy): 2 log10 | Median time to nadir in HIV-1 RNA (HIV-1; part 1 (10 days dosing)): 11.5 days | Median time to nadir in HIV-1 RNA (HIV-1; part 2 (7 days dosing)): 8.0 days | EC90 ([2]; read-out: 3× protein-binding adjusted 90% effective concentration (3× PBA EC90)): 150 nM | EC50 ([2]; read-out: Half maximal effective concentration (EC50)): 3 nM | 3× protein-binding adjusted 90% effective concentration (3× PBA EC90) ([2]; target trough concentration): 0.11 µg/mL
